Measured values from different studies.
Protocols differ between the studies behind these lines.
Organism: Human immunodeficiency virus 1
Effect on: viral replication

The IC50 of `O=c1oc2c(O)c(O)cc3c(=O)oc4c(O)c(O)cc1c4c23` is reported as 73 µg/mL (inhibitor; CEM-GFP; 8 days).
For `O=C1C[C@@H](c2ccc(O)cc2)Oc2cc(O)cc(O)c21`, the EC50 was > 30 µM (inhibitor; human PBMC; 6 days).
`Cc1cn([C@H]2C[C@H](N=[N+]=[N-])[C@@H](CO)O2)c(=O)[nH]c1=O` has an IC50 of 0.043 µg/mL (inhibitor, luciferase; TZM-bl; 48 h).
`OCc1cc(C(O)CNCCCCCCOCCCCc2ccccc2)ccc1O` (stereo not drawn) gave an EC50 of 20 µM (inhibitor; TZM-bl).
With `C[N+](C)(C)CCCn1c(=O)c2cc(Br)c3c(=O)n(CCC[N+](C)(C)C)c(=O)c4c5[nH]c6ccccc6[nH]c5c(c1=O)c2c34` the IC50 was > 5 µM (TZM-bl, NL43; 48 h).
The IC50 of `O=C(O)c1cc(O)c(O)c(O)c1` is reported as 0.19 µg/mL (inhibitor; CEM-GFP; 8 days).
With `C[C@@H](O[C@H]1OCCN(Cc2n[nH]c(=O)[nH]2)[C@H]1c1ccc(F)cc1)c1cc(C(F)(F)F)cc(C(F)(F)F)c1` the IC50 was 6.4 µM (inhibitor, ELISA; human PBMC, BAL).
`O=C(O)c1cc(F)cc(Cn2ccc3ccc(-c4ccc5ccn(Cc6cccc(OC(F)(F)F)c6)c5c4)cc32)c1` has an IC50 of 2 µM (inhibitor; IIIB).
`O=c1cc(-c2ccc(O)cc2)oc2cc(O)cc(O)c12` gave an EC50 of 5 µM (inhibitor; human PBMC; 6 days).
With `O=c1[nH]cc(C(c2cccc(C(c3c[nH]c(=O)[nH]c3=O)c3c[nH]c(=O)[nH]c3=O)c2)c2c[nH]c(=O)[nH]c2=O)c(=O)[nH]1` the inhibition was 20% (inhibitor, ELISA; 1 µg/mL).
For `CC(C)(C)NC(=O)[C@@H]1C[C@@H]2CCCC[C@@H]2CN1C[C@@H](O)[C@H](Cc1ccccc1)NC(=O)[C@H](CC(N)=O)NC(=O)c1ccc2ccccc2n1`, the IC50 was 0.021 µM (inhibitor; T-lymphoid).
`Cc1cn([C@H]2C[C@H](N=[N+]=[N-])[C@@H](CO)O2)c(=O)[nH]c1=O` gave an IC50 of 0.005 µM (inhibitor, ELISA; human PBMC, NL43; 7 days).
`Cc1nc(C(CN)NC(=O)C(=O)Nc2ccc3c(c2)OCO3)sc1CO` (stereo not drawn) gave an IC50 of > 79 µM (ELISA; MT2).
The EC50 of `O=c1cc(-c2ccc(O)c(O)c2)oc2cc(O)cc(O)c12` is reported as 12.7 µM (inhibitor; human PBMC; 6 days).
`CCOC(=O)c1cccc(Cn2ccc3ccc(-c4ccc5ccn(Cc6cccc(C(=O)O)c6)c5c4)cc32)c1` gave an IC90 of 28.9 µM (inhibitor; MAGI, BAL).
